Data: ChEMBL document CHEMBL1123566, “Synthesis and cardiac electrophysiological activity of 2- and 3-[(substituted phenyl)alkyl]quinuclidines. Structure-activity relationships” (1987)
“And” between values parts separate entries of the source, which are not always exact repeats. Equal values may be shown once.

Columns and labels:
Canis familiaris [1] = organism: Canis familiaris; test: In vitro electrophysiological evaluation in canine cardiac ventricular muscle reported as % change for the functional refractory period (FRP) at 10 uM at concentration range of 1-100 uM; parameters: species or system Canis lupus familiaris, Muscle tissue
Procedure, shortened: (§1)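 Canine right ventricle and papillary muscle strips in oxygenated Tyrode's solution, fitted with stimulating and recording electrodes. The extra-stimulus conduction-interval method was adapted for in vitro use. FRP and CT were read from a conduction-interval curve before and after various compound concentrations, and expressed as percent change from control. Compounds were taken from 10 mM deionized-water stock into Tyrode's. Each strip was used once as its own control.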

Canis familiaris [2] = organism: Canis familiaris; test: In vitro electrophysiological evaluation in canine cardiac ventricular muscle reported as maximum % change for functional refractory period (FRP) at 1-100 uM concentration range; concentration at which it occurred is 100 uM; parameters: species or system Canis lupus familiaris, Muscle tissue; procedure, shortened: as §1
Canis familiaris [3] = organism: Canis familiaris; test: In vitro electrophysiological evaluation in canine cardiac ventricular muscle reported as maximum % change for conduction time(CT) at 0.1-100 uM concentration range; Minimal (<10% decrease or increase in CT).; assay type: functional, Canis lupus familiaris, Muscle tissue; procedure, shortened: as §1
Canis familiaris [4] = organism: Canis familiaris; test: In vitro electrophysiological evaluation in canine cardiac ventricular muscle reported as % change for conduction time(CT) at 10 uM at 1-100 uM concentration range; Minimal (<10% decrease or increase in CT).; assay type: functional, Canis lupus familiaris, Muscle tissue
Canis familiaris [5] = organism: Canis familiaris; test: In vitro electrophysiological evaluation in canine cardiac ventricular muscle reported as maximum % change for conduction time(CT) at 0.1-100 uM concentration range; concentration at which it occurred is 100 uM; assay type: functional, Canis lupus familiaris, Muscle tissue; procedure, shortened: as §1
Canis familiaris [6] = organism: Canis familiaris; test: In vitro electrophysiological activity in canine cardiac occurred is 100 uM.; assay type: functional, Canis lupus familiaris, Heart
Canis familiaris [7] = organism: Canis familiaris; test: In vitro electrophysiological evaluation in canine cardiac ventricular muscle reported as % change for the functional refractory period (FRP) at 10 uM at concentration range of 0.1-100 uM; parameters: species or system Canis lupus familiaris, Muscle tissue; procedure, shortened: as §1
Canis familiaris [8] = organism: Canis familiaris; test: In vitro electrophysiological evaluation in canine cardiac occurred is 100 uM; assay type: functional; settings: Canis lupus familiaris; Heart
Canis familiaris [9] = organism: Canis familiaris; test: In vitro electrophysiological evaluation in canine cardiac ventricular muscle reported as % change for conduction time(CT) at 10 uM at 0.1-100 uM concentration range; Minimal (<10% decrease or increase in CT).; assay type: functional, Canis lupus familiaris, Muscle tissue
Canis familiaris [10] = organism: Canis familiaris; test: In vitro electrophysiological evaluation in canine cardiac Purkinje fibres reported as % change for action potential duration at a concentration of 10 uM; assay type: functional, Canis lupus familiaris, Purkinje fiber
Procedure, shortened: (§2)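 Canine cardiac Purkinje fibres, intracellular microelectrode recording, paced at a basic cycle length of 1 s. APD95 and Vmax read simultaneously. Compound: 10 mM stock in deionized water, diluted into Tyrode's solution, tested over the stated concentration range. Each fibre used once as its own control. Result is % change from control, given at 10 µM or as the maximum with its concentration. M = <10% decrease or an increase in Vmax.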

Canis familiaris [11] = organism: Canis familiaris; test: In vitro electrophysiological evaluation in canine cardiac Purkinje fibres reported as % change for action potential duration at 10 uM at 1-100 uM concentration range; assay type: functional, Canis lupus familiaris, Purkinje fiber; procedure, shortened: as §2
Canis familiaris [12] = organism: Canis familiaris; test: In vitro electrophysiological evaluation in canine cardiac ventricular muscle reported as maximum % change for conduction time(CT) at 1-100 uM concentration range; concentration at which it occurred is 100 uM; assay type: functional, Canis lupus familiaris, Muscle tissue; procedure, shortened: as §1
Canis familiaris [13] = organism: Canis familiaris; test: In vitro electrophysiological evaluation in canine cardiac Purkinje fibres reported as percent change Vmax at 10 uM at concentration range of 1-100 uM; assay type: functional; settings: Canis lupus familiaris, Purkinje fiber; procedure, shortened: as §2
Canis familiaris [14] = organism: Canis familiaris; test: In vitro electrophysiological evaluation in canine cardiac ventricular muscle reported as maximum % change for functional refractory period (FRP) at 0.1-100 uM concentration range; concentration at which it occurred is 100 uM; parameters: species or system Canis lupus familiaris, Muscle tissue; procedure, shortened: as §1
Canis familiaris [15] = organism: Canis familiaris; test: In vitro electrophysiological activity in canine cardiac occurred is 10 uM.; assay type: functional, Canis lupus familiaris, Heart

For `CCOC(=O)C(CC1C(=O)C2CCN1CC2)C(=O)c1ccc(Cl)c(NS(C)(=O)=O)c1.Cl` (stereo not given), the FRP (Canis familiaris [1]) was 10%, the FRP (Canis familiaris [2]) was 15% and the CT (Canis familiaris [3]) was under 10%. For the same molecule, the CT (Canis familiaris [4]) was under 10%, the CT (Canis familiaris [5]) was 12% and the APD95 (Canis familiaris [6]) was -16%. The FRP (Canis familiaris [7]) was 5% and -7% and 6%, the Vmax (Canis familiaris [8]) was -19% and -21% and the CT (Canis familiaris [9]) was under 10%. The APD95 (Canis familiaris [10]) was 9%, the APD95 (Canis familiaris [11]) was -4% and the CT (Canis familiaris [12]) was 14%. The Vmax (Canis familiaris [13]) was -11% and -10%, the FRP (Canis familiaris [14]) was 12% and 5% and 14% and the APD95 (Canis familiaris [15]) was 9%.
